Measured values reported in ChEMBL document CHEMBL4359823, “Switching on the activity of 1,5-diaryl-pyrrole derivatives against drug-resistant ESKAPE bacteria: Structure-activity relationships and mode of action studies” (Eur J Med Chem, 2019).
Converted amounts (≈) assume the structure as drawn. The source made the active and inactive calls. No cut-off for these calls is given here.

Columns and labels:
Staphylococcus aureus [1] = experiment: Antibacterial activity against methicillin sensitive Staphylococcus aureus NCTC 6571 measured after overnight incubation by microbroth dilution method; format: functional
How it was run: (§1)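 Microbroth dilution: DMSO stocks diluted in water, 2-fold series. Overnight TSB cultures back-diluted to OD 0.01 and mixed 1:1 with compound. Incubated overnight at 37 °C; MIC taken as lowest concentration without visible growth (<0.1 OD600). Run in duplicate; matching DMSO levels checked for effect on growth.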

Enterococcus faecalis [2] = experiment: Antibacterial activity against vancomycin sensitive Enterococcus faecalis NCTC775 measured after overnight incubation by microbroth dilution method; format: functional; how it was run: as §1
Enterococcus faecalis [3] = experiment: Antibacterial activity against vancomycin resistant Enterococcus faecalis NCTC12204 measured after overnight incubation by microbroth dilution method; format: functional; how it was run: as §1
Klebsiella pneumoniae [4] = experiment: Antibacterial activity against Klebsiella pneumoniae NCTC13368 measured after overnight incubation in presence of polymyxin B nonapeptide by microbroth dilution method; format: functional
Klebsiella pneumoniae [5] = experiment: Antibacterial activity against Klebsiella pneumoniae NCTC13368 measured after overnight incubation in presence of phenylalanine arginine beta-naphthylamide by microbroth dilution method; format: functional
How it was run: (§2)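 Microbroth dilution MIC. Compound DMSO stocks were diluted in water as a 2-fold series. Overnight TSB cultures were back-diluted to OD 0.01 and mixed 1:1 with compound. Plates were incubated overnight at 37 °C. MIC was the lowest concentration without visible growth (<0.1 OD600), run in duplicate.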

Staphylococcus aureus [6] = experiment: Antibacterial activity against methicillin resistant Staphylococcus aureus NCTC13616 measured after overnight incubation by microbroth dilution method; format: functional; how it was run: as §1
Pseudomonas aeruginosa [7] = experiment: Antibacterial activity against Pseudomonas aeruginosa NCTC13437 measured after overnight incubation in presence of polymyxin B nonapeptide by microbroth dilution method; format: functional
Staphylococcus aureus [8] = experiment: Bacteriostatic activity against methicillin resistant Staphylococcus aureus NCTC13616 at 4 times MIC measured at 0 to 24 hrs by time kill assay
Acinetobacter baumannii [9] = experiment: Antibacterial activity against Acinetobacter baumannii ATCC 17978 measured after overnight incubation in presence of phenylalanine arginine beta-naphthylamide by microbroth dilution method; format: functional; how it was run: as §2
Enterococcus faecium = experiment: Antibacterial activity against Enterococcus faecium NCTC12204 assessed as generation of drug resistance at 2 times MIC measured after 48 hrs by agar-based microbroth dilution method
Escherichia coli [10] = experiment: Antibacterial activity against Escherichia coli NCTC12923 measured after overnight incubation in presence of phenylalanine arginine beta-naphthylamide by microbroth dilution method; format: functional; how it was run: as §2
Staphylococcus aureus [11] = experiment: Antibacterial activity against methicillin resistant Staphylococcus aureus NCTC13277 measured after overnight incubation by microbroth dilution method; format: functional; how it was run: as §1
Acinetobacter baumannii [12] = experiment: Antibacterial activity against Acinetobacter baumannii ATCC 17978 measured after overnight incubation by microbroth dilution method; format: functional; how it was run: as §2
Topoisomerase IV = Topoisomerase IV (Staphylococcus aureus, UniProt P0C1S7+P0C1U9); experiment: Inhibition of Staphylococcus aureus topoisomerase-4 expressed in Escherichia coli assessed as relaxation of pBR322 substrate measured after 30 mins by agarose gel electrophoresis
Pseudomonas aeruginosa [13] = experiment: Antibacterial activity against Pseudomonas aeruginosa NCTC13437 measured after overnight incubation in presence of phenylalanine arginine beta-naphthylamide by microbroth dilution method; format: functional; how it was run: as §2
Klebsiella pneumoniae [14] = experiment: Antibacterial activity against Klebsiella pneumoniae NCTC13368 measured after overnight incubation by microbroth dilution method; format: functional; how it was run: as §2
Enterococcus faecalis [15] = experiment: Bacteriostatic activity against vancomycin resistant Enterococcus feacalis NCTC12204 at 4 times MIC measured at 0 to 24 hrs by time kill assay
Pseudomonas aeruginosa [16] = experiment: Antibacterial activity against Pseudomonas aeruginosa NCTC13437 measured after overnight incubation by microbroth dilution method; format: functional; how it was run: as §2
Pseudomonas aeruginosa [17] = experiment: Antibacterial activity against Pseudomonas aeruginosa PAO1 measured after overnight incubation by microbroth dilution method; format: functional; how it was run: as §2
Staphylococcus aureus [18] = experiment: Antibacterial activity against Staphylococcus aureus NCTC13616 assessed as generation of drug resistance at 2 times MIC measured after 48 hrs by agar-based microbroth dilution method; format: functional
How it was run: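 Agar method: exponentially growing bacteria, in known numbers, plated on agar with doubling compound concentrations at and above the MIC; incubated 48 hours. Colonies growing above the MIC were picked and re-tested by microbroth MIC for raised resistance. Resistance frequency reported at 2xMIC.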

Acinetobacter baumannii [19] = experiment: Antibacterial activity against Acinetobacter baumannii ATCC 17978 measured after overnight incubation in presence of polymyxin B nonapeptide by microbroth dilution method; format: functional
Escherichia coli [20] = experiment: Antibacterial activity against Escherichia coli NCTC12923 measured after overnight incubation by microbroth dilution method; format: functional; how it was run: as §2
Acinetobacter baumannii [21] = experiment: Antibacterial activity against Acinetobacter baumannii AYE measured after overnight incubation in presence of phenylalanine arginine beta-naphthylamide by microbroth dilution method; format: functional; how it was run: as §2
Klebsiella pneumoniae [22] = experiment: Antibacterial activity against Klebsiella pneumoniae M6 measured after overnight incubation in presence of polymyxin B nonapeptide by microbroth dilution method; format: functional
HeLa = experiment: Cytotoxicity again human HeLa cells measured after 24 hrs by XTT assay; format: cell-based
How it was run: (§3)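 Cells were grown in EMEM with glutamine, 10% FBS and non-essential amino acids at 37 °C, 10% CO2. Seeding was 1 x 10^5 cells/mL (HEK293) or 4 x 10^4 cells/mL (HeLa), then 24 h adherence. Doubling compound dilutions were applied for 24 h. XTT/PMS was added for 4 h in the dark, with absorbance read at 450 nm. Untreated cells were the 100% control and water-treated cells the 0% control; IC50 was fitted.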

Enterococcus faecalis [23] = experiment: Antibacterial activity against vancomycin resistant Enterococcus faecalis NCTC12201 measured after overnight incubation by microbroth dilution method; format: functional; how it was run: as §1
[24] = Inhibition of Staphylococcus aureus DNA gyrase subunit A2B2 using relaxed pBR322 DNA as substrate measured after 30 mins in presence of ATP by ethidium bromide-based gel electrophoresis
How it was run: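 Supercoiling assay with S. aureus wild-type or S84L gyrase and relaxed pBR322, with or without varying compound, at 37 °C for 30 min. The reaction was stopped with STEB and extracted with chloroform:isoamyl alcohol (24:1). The aqueous phase was run on a 1% agarose gel and the supercoiled band quantified. IC50 came from at least three independent replicates.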

Pseudomonas aeruginosa [25] = experiment: Antibacterial activity against Pseudomonas aeruginosa PAO1 measured after overnight incubation in presence of phenylalanine arginine beta-naphthylamide by microbroth dilution method; format: functional; how it was run: as §2
Acinetobacter baumannii [26] = experiment: Antibacterial activity against Acinetobacter baumannii AYE measured after overnight incubation in presence of polymyxin B nonapeptide by microbroth dilution method; format: functional
DNA gyrase = DNA gyrase (Staphylococcus aureus, UniProt P0A0K8+P20831, S84L); experiment: Inhibition of Staphylococcus aureus DNA gyrase S84L mutant; format: protein-complex assay
HEK293 = experiment: Cytotoxicity again human HEK293 cells measured after 24 hrs by XTT assay; format: cell-based; details: HEK293, 24 h; how it was run: as §3
Klebsiella pneumoniae [27] = experiment: Antibacterial activity against Klebsiella pneumoniae M6 measured after overnight incubation by microbroth dilution method; format: functional; how it was run: as §2
Klebsiella pneumoniae [28] = experiment: Antibacterial activity against Klebsiella pneumoniae M6 measured after overnight incubation in presence of phenylalanine arginine beta-naphthylamide by microbroth dilution method; format: functional; how it was run: as §2
Escherichia coli [29] = experiment: Antibacterial activity against Escherichia coli NCTC12923 measured after overnight incubation in presence of polymyxin B nonapeptide by microbroth dilution method; format: functional
Pseudomonas aeruginosa [30] = experiment: Antibacterial activity against Pseudomonas aeruginosa PAO1 measured after overnight incubation in presence of polymyxin B nonapeptide by microbroth dilution method; format: functional
Acinetobacter baumannii [31] = experiment: Antibacterial activity against Acinetobacter baumannii AYE measured after overnight incubation by microbroth dilution method; format: functional; how it was run: as §2
Staphylococcus aureus [32] = experiment: Bactericidal activity against methicillin resistant Staphylococcus aureus NCTC13616 at 4 times MIC measured at 0 to 24 hrs by time kill assay; format: functional, organism-based
How it was run: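 Overnight cultures back-diluted to OD 0.01 in glass universals, compound added at 4 x MIC, 37 °C with shaking at 200 rpm. Sampled at 0, 2, 4, 6 and 24 h; CFU/mL counted by Miles-Misra; untreated control included.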

Structure (SMILES)	MIC (Staphylococcus aureus [1]) [µg/mL]	MIC (Enterococcus faecalis [2]) [µg/mL]	MIC (Enterococcus faecalis [3]) [µg/mL]	MIC (Klebsiella pneumoniae [4]) [µg/mL]	MIC (Klebsiella pneumoniae [5]) [µg/mL]	MIC (Staphylococcus aureus [6]) [µg/mL]	MIC (Pseudomonas aeruginosa [7]) [µg/mL]	MIC (Acinetobacter baumannii [9]) [µg/mL]	Activity (Enterococcus faecium)	MIC (Escherichia coli [10]) [µg/mL]	MIC (Staphylococcus aureus [11]) [µg/mL]	MIC (Acinetobacter baumannii [12]) [µg/mL]	MIC (Pseudomonas aeruginosa [13]) [µg/mL]	MIC (Klebsiella pneumoniae [14]) [µg/mL]	Activity (Enterococcus faecalis [15])	MIC (Pseudomonas aeruginosa [16]) [µg/mL]	MIC (Pseudomonas aeruginosa [17]) [µg/mL]	Activity (Staphylococcus aureus [18])	MIC (Acinetobacter baumannii [19]) [µg/mL]	MIC (Escherichia coli [20]) [µg/mL]	also measured
Cc1c(CNC2CCC(NC(=N)N)CC2)cc(-c2ccc(Cl)cc2)n1-c1ccc(Cl)cc1 (stereo not given)	2 (≈ 4.25 µM)	8 (≈ 17 µM)	4 (≈ 8.5 µM)	128	128	2 to 4 (≈ 4.25 to 8.5 µM)	16	16	<9.4e-08	8	4 (≈ 8.5 µM)	16 (≈ 34 µM)	64	128 (≈ 272 µM)	Active	16 (≈ 34 µM)	128 (≈ 272 µM)	<7.6e-08	16	8 (≈ 17 µM)	Activity (Staphylococcus aureus [8]): Active; IC50 (Topoisomerase IV): 61.2 µM; MIC (Acinetobacter baumannii [21]): 64 µg/mL; MIC (Klebsiella pneumoniae [22]): 64 µg/mL; IC50 (HeLa): 11.7 to 18.9 µg/mL (≈ 24.8 to 40.2 µM); MIC (Enterococcus faecalis [23]): 16 µg/mL (≈ 34 µM); IC50 [24]: 7.48 µg/mL; MIC (Pseudomonas aeruginosa [25]): 128 µg/mL; MIC (Acinetobacter baumannii [26]): 32 µg/mL; IC50 (DNA gyrase): 15.4 µM; IC50 (HEK293): 11.7 to 18.9 µg/mL (≈ 24.8 to 40.2 µM); MIC (Klebsiella pneumoniae [27]): 32 µg/mL (≈ 68 µM); MIC (Klebsiella pneumoniae [28]): 64 µg/mL; MIC (Escherichia coli [29]): 4 µg/mL; MIC (Pseudomonas aeruginosa [30]): 128 µg/mL; MIC (Acinetobacter baumannii [31]): 64 to 128 µg/mL (≈ 136 to 272 µM)
Cc1c(CNC2CCCCC2)cc(-c2ccc(C(C)C)cc2)n1-c1ccc(Cl)cc1	4 (≈ 9.5 µM)	4 (≈ 9.5 µM)	2 (≈ 4.75 µM)	> 128	> 128	4 (≈ 9.5 µM)	32	8	<9.4e-08	16	4 (≈ 9.5 µM)	32 (≈ 76 µM)	> 128	> 128	Active	> 128	> 128	<7.6e-08	2	> 128	Activity (Staphylococcus aureus [32]): Active; MIC (Acinetobacter baumannii [21]): 8 µg/mL; MIC (Klebsiella pneumoniae [22]): 128 µg/mL; IC50 (HeLa): 2.4 to 3 µg/mL (≈ 5.7 to 7.13 µM); MIC (Enterococcus faecalis [23]): 4 µg/mL (≈ 9.5 µM); MIC (Pseudomonas aeruginosa [25]): > 128 µg/mL; MIC (Acinetobacter baumannii [26]): 8 µg/mL; IC50 (DNA gyrase): 69.1 µM; IC50 (HEK293): 2.4 to 3 µg/mL (≈ 5.7 to 7.13 µM); MIC (Klebsiella pneumoniae [27]): > 128 µg/mL; MIC (Klebsiella pneumoniae [28]): > 128 µg/mL; MIC (Escherichia coli [29]): 2 µg/mL; MIC (Pseudomonas aeruginosa [30]): 8 µg/mL; MIC (Acinetobacter baumannii [31]): > 128 µg/mL
